Results published in PMC11265520 (RSC Advances, 2024).
Read-outs that look alike come from different tables or passages of the source.

Columns and labels:
[1] = system: DND-41; assay: Antiproliferative assay, DND-41; type: cell-based; settings: Homo sapiens, DND41, read-out: IC50 DND-41
[2] = system: breast cancer cells MCF-7; assay: MTT antiproliferative assay, MCF-7 under normoxia and hypoxia; type: cell-based, human; settings: for IC50: Homo sapiens; for HCR, hypoxic cytotoxicity ratio: IC50(N)/IC50(H): MCF-7; for antiproliferative activity, in words: MCF-7, Table 3
How it was run: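 MTT assay on MCF-7 cells grown in high-glucose DMEM with 10% FBS, penicillin and streptomycin at 37 °C and 5% CO2. Cells were seeded at 40 000 per well, and test compound (10 mM DMSO stock) was added after 24 h; controls got solvent. Cells were kept under normoxia (21% O2) or hypoxia (1% O2). IC50 is mean ± S.D. of 3 experiments; HCR = IC50(N)/IC50(H).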

[3] = target: hCA XII (Homo sapiens, UniProt O43570); assay: Stopped flow CO2 hydrase assay, hCA XII; type: biochemical
Sequence of hCA XII (O43570 25-354): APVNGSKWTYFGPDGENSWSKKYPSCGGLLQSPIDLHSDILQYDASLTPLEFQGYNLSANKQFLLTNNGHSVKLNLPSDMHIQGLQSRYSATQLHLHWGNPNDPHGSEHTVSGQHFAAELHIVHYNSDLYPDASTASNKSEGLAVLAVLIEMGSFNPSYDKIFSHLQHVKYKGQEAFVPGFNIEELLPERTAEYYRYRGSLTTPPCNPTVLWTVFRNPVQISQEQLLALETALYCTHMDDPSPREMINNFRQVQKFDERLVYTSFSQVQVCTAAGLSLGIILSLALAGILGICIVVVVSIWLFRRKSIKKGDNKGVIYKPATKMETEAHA

[4] = system: LN229; assay: Antiproliferative assay, LN229; type: cell-based; settings: Homo sapiens, LN-229, read-out: IC50 LN229
[5] = target: hCA IX (Homo sapiens, UniProt Q16790); assay: biochemical; type: biochemical
[6] = system: Z138; assay: Antiproliferative assay, Z138; type: cell-based; settings: Homo sapiens, Z-138, read-out: IC50 Z138
[7] = target: hCA II (Homo sapiens, UniProt P00918); assay: Stopped flow CO2 hydrase assay, hCA II; type: biochemical
[8] = system: NCI-H1975; assay: Antiproliferative assay, NCI-H1975; type: cell-based; settings: Homo sapiens, NCI-H1975, read-out: IC50 NCI-H1975
[9] = system: Capan-1; assay: Antiproliferative assay, Capan-1; type: cell-based; settings: Homo sapiens, CAPAN-1, read-out: IC50 Capan-1
[10] = target: hCA I (Homo sapiens, UniProt P00915); assay: Stopped flow CO2 hydrase assay, hCA I; type: biochemical
Sequence of hCA I (P00915 whole entry): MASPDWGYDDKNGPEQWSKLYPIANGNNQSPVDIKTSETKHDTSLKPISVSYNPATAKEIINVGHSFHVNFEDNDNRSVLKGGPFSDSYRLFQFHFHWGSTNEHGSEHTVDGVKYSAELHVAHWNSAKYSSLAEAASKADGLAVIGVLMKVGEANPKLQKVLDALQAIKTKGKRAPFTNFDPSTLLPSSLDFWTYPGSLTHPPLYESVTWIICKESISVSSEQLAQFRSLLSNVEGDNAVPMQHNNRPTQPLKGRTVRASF

[11] = system: K562; assay: Antiproliferative assay, K562; type: cell-based; settings: Homo sapiens, K562, read-out: IC50 K562
[12] = system: HL-60; assay: Antiproliferative assay, HL-60; type: cell-based; settings: Homo sapiens, HL-60, read-out: IC50 HL-60
[13] = system: HCT-116; assay: Antiproliferative assay, HCT-116; type: cell-based; settings: Homo sapiens, HCT-116, read-out: IC50 HCT-116
[14] = system: panel of tumor cell lines; assay: Antiproliferative activity over the panel of tumor cell lines; type: cell-based, human; settings: for IC50: Homo sapiens
[15] = system: A431 skin cancer cells; assay: MTT assay, A431 cells in normoxia and hypoxia; type: cell-based; settings: for IC50: Homo sapiens, A-431, 72 h
How it was run: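 A431 cells were cultured in high-glucose DMEM with 10% FBS and penicillin/streptomycin at 37 °C and 5% CO2, then seeded at 35 000 per well. After 24 h, test compound from a 10 mM DMSO stock was added, with solvent-only controls. Incubation lasted 72 h under normoxia or hypoxia (1% O2). Viability was read by MTT, with IC50 from the concentration-response curve.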

[16] = system: CA IX and cleaved PARP expression in A431 cells; assay: Immunoblotting of CA IX and cleaved PARP in A431 cells under hypoxia; type: cell-based; settings: 24 h
How it was run: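 A431 cells grew 24 h, then received test compound or tirapazamine reference (30 μM) in fresh medium and were held 24 h in hypoxia; the control stayed in normoxia. Lysis buffer: Tris-HCl pH 7.5, Igepal, NaCl, EDTA, DTT, PMSF, orthovanadate, protease inhibitors. Protein was measured by Bradford. Blots: 10% reducing SDS-PAGE, nitrocellulose, milk/TBS-Tween block, primary antibodies overnight at 4 °C, GAPDH loading control, HRP anti-rabbit, ECL.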

[17] = read-out: IC50 range over the tested tumor cell lines

Row | Structure (SMILES) | IC50 ([2]; MCF7, read-out: IC50 H) [nM] | IC50 ([2]; MCF7, read-out: IC50 N) [nM] | Ki [3] [nM] | Ki [5] [nM] | Ki [7] [nM] | IC50 [8] [nM] | Ki [10] [nM] | IC50 [11] [nM] | IC50 [12] [nM] | IC50 [13] [nM] | IC50 [1] [nM] | HCR, hypoxic cytotoxicity ratio: IC50(N)/IC50(H) [2] | IC50 [4] [nM] | IC50 [6] [nM] | IC50 [9] [nM] | other results
1 | N#Cc1c(-c2ccco2)[n+]([O-])c2cc(S(N)(=O)=O)ccc2[n+]1[O-] [Compound 7c, 3-(Furan-2-yl)-6-sulfamoylquinoxaline-2-carbonitrile 1,4-dioxide] | > 25000 | > 25000 | > 10000 | > 10000 | 4.4 ± 0.2 | > 100000 | 38 ± 1.1 | > 100000 | > 100000 | > 100000 | > 100000 | – | > 100000 | > 100000 | > 100000 | antiproliferative activity, in words [2]: complete loss of activity; activity against CA XII, in words [3]: inactive; activity against CA IX, in words [5]: complete loss of activity
2 | CCOC(=O)c1c(-c2ccccc2)[n+]([O-])c2cc(S(N)(=O)=O)ccc2[n+]1[O-] [Compound 7e, 2-(Ethoxycarbonyl)-3-phenyl-6-sulfamoylquinoxaline 1,4-dioxide] | 900 ± 60 | 4000 ± 600 | 252 ± 14 | 257 ± 14 | 5.4 ± 0.3 | 47400 ± 2300 | 42.4 ± 1.9 | 52600 ± 2100 | 52700 ± 2600 | > 100000 | 28200 ± 1400 | 4.7 | 87000 ± 4300 | 15300 ± 800 | 6000 ± 300 | –
3 | CC(=O)c1c(C)[n+]([O-])c2cc(S(N)(=O)=O)ccc2[n+]1[O-] [Compound 7g, 2-Acetyl-3-methyl-6-sulfamoylquinoxaline 1,4-dioxide] | 6900 ± 300 | 7100 ± 200 | 240 ± 13 | 42.2 ± 4 | 7.4 ± 0.2 | 66100 ± 3300 | 65.7 ± 2.4 | 94800 ± 4700 | 85900 ± 4300 | 69600 ± 3500 | 66900 ± 3300 | 1.1 | > 100000 | 44300 ± 2200 | 38300 ± 1900 | decrease in activity compared to 2-ethoxycarbonyl analogue 7f ([14]; Table 4 cell lines): 2–25 fold; decrease in cell survival ([15]; A431, 50 μM, normoxia, 72 h): approximately 40%; IC50 ([15]; read-out: IC50 A431, hypoxia): ~11000 nM; IC50 ([15]; read-out: IC50 A431, normoxia): > 50000 nM; CA IX expression [16]: dose-dependent reduction in CA IX expression; cleaved PARP (marker of apoptosis) [16]: accumulation of cleaved PARP
4 | NS(=O)(=O)c1ccc2c(c1)[n+]([O-])c(C(F)(F)F)c(C(=O)c1ccccc1)[n+]2[O-] [Compound 7h, 2-Benzoyl-6-sulfamoyl-3-(trifluoromethyl)quinoxaline 1,4-dioxide] | 800 ± 50 | 1100 ± 100 | 143 ± 11 | > 10000 | 4.8 ± 0.3 | 1900 ± 100 | 51.5 ± 3.2 | 1900 ± 200 | 1800 ± 100 | 1300 ± 80 | 2100 ± 200 | 1.4 | 1400 ± 30 | 1900 ± 100 | 1400 ± 70 | IC50 [14, 17]: 1300 to 2100 nM; IC50 ([14]; read-out: IC50 range, all cell lines): 1100 to 2100 nM; higher activity compared to other analogs ([14]; against most tumor cells): 1.5–20 times
5 | N#Cc1c(-c2ccc(Cl)cc2)[n+]([O-])c2ccc(S(N)(=O)=O)cc2[n+]1[O-] [Compound 8b, 3-(4-Chlorophenyl)-7-sulfamoylquinoxaline-2-carbonitrile 1,4-dioxide] | – | – | 133 ± 12 | > 10000 | 5 ± 0.4 | – | 40.3 ± 3.1 | – | – | – | – | – | – | – | – | –
6 | COc1cc([C@@H]2c3cc4c(cc3[C@@H](O[C@@H]3O[C@@H]5CO[C@@H](C)O[C@H]5[C@H](O)[C@H]3O)[C@H]3COC(=O)[C@H]23)OCO4)cc(OC)c1O [Etoposide, etoposide, reference compound] | – | – | – | – | – | 1100 ± 100 | – | 1200 ± 60 | 700 ± 40 | 2300 ± 100 | 290 ± 10 | – | 1700 ± 100 | 300 ± 20 | 130 ± 10 | IC50 [14, 17]: 130 to 2300 nM

The next lines start with results.

Row | IC50 ([2]; MCF7, read-out: IC50 H) [nM] | IC50 ([2]; MCF7, read-out: IC50 N) [nM] | Ki [3] [nM] | Ki [5] [nM] | Ki [7] [nM] | IC50 [8] [nM] | Ki [10] [nM] | IC50 [11] [nM] | IC50 [12] [nM] | IC50 [13] [nM] | Structure (SMILES) | IC50 [1] [nM] | HCR, hypoxic cytotoxicity ratio: IC50(N)/IC50(H) [2] | IC50 [4] [nM] | IC50 [6] [nM] | IC50 [9] [nM] | other results
7 | 900 ± 300 | 3500 ± 200 | 89 ± 7 | 2400 ± 96 | 2.7 ± 0.2 | 19900 ± 900 | 49.1 ± 3 | 10800 ± 500 | 2300 ± 100 | 47900 ± 2300 | N#Cc1c(-c2ccccc2)[n+]([O-])c2cc(S(N)(=O)=O)ccc2[n+]1[O-] [Compound 7a, 3-Phenyl-6-sulfamoylquinoxaline-2-carbonitrile 1,4-dioxide] | 800 ± 50 | 3.9 | 38800 ± 1900 | 8700 ± 400 | 7500 ± 400 | –
8 | 800 ± 200 | 1800 ± 200 | 178 ± 9 | 429 ± 21 | 5.1 ± 0.3 | 13900 ± 700 | 53.7 ± 1.5 | 29700 ± 1500 | 2000 ± 100 | 34300 ± 1700 | N#Cc1c(-c2ccc(Cl)cc2)[n+]([O-])c2cc(S(N)(=O)=O)ccc2[n+]1[O-] [Compound 7b, 3-(4-Chlorophenyl)-6-sulfamoylquinoxaline-2-carbonitrile 1,4-dioxide] | 5400 ± 300 | 2.2 | 24000 ± 1200 | 2500 ± 200 | 1800 ± 100 | enhancement of cytotoxicity compared to unsubstituted analogue 7a ([14]; all tested cell lines except DND-41): 1.2 to 6.8 times
9 | > 25000 | > 25000 | – | – | – | > 100000 | – | > 100000 | 72400 ± 3600 | > 100000 | N#Cc1c(-c2cccs2)[n+]([O-])c2cc(S(N)(=O)=O)ccc2[n+]1[O-] [Compound 7d, 6-Sulfamoyl-3-(thiophen-2-yl)quinoxaline-2-carbonitrile 1,4-dioxide] | 44800 ± 2200 | – | 98800 ± 4900 | > 100000 | > 100000 | antiproliferative activity, in words [2]: complete loss of activity; activity against CA IX, in words [5]: complete loss of activity; Ki ([5]; read-out: Ki hCA IX, mean from three experiments, stopped flow CO2 hydrase assay): > 10000 nM; Ki ([7]; read-out: Ki hCA II, mean from three experiments, stopped flow CO2 hydrase assay): 4.2 ± 0.1 nM; Ki ([10]; read-out: Ki hCA I, mean from three experiments, stopped flow CO2 hydrase assay): 41.7 ± 2 nM
10 | 4300 ± 300 | 10500 ± 1200 | 56.4 ± 4 | > 10000 | 8 ± 0.3 | 33300 ± 1700 | 63 ± 3.1 | 26000 ± 1300 | 32600 ± 1600 | 2700 ± 100 | CCOC(=O)c1c(C)[n+]([O-])c2cc(S(N)(=O)=O)ccc2[n+]1[O-] [Compound 7f, 2-(Ethoxycarbonyl)-3-methyl-6-sulfamoylquinoxaline 1,4-dioxide] | 10300 ± 500 | 2.4 | 35900 ± 1800 | 3300 ± 1700 | 1700 ± 100 | enhancement of tumor cell growth inhibition compared to compound 7e ([14]; Table 4 cell lines): 1.4–40 times; activity against CA IX, in words [5]: did not exhibit any inhibitory activity
11 | 1300 ± 300 | 4800 ± 200 | 111 ± 9.7 | > 10000 | 4.4 ± 0.1 | – | 60.7 ± 2.6 | – | – | – | N#Cc1c(-c2ccccc2)[n+]([O-])c2ccc(S(N)(=O)=O)cc2[n+]1[O-] [Compound 8a, 3-Phenyl-7-sulfamoylquinoxaline-2-carbonitrile 1,4-dioxide] | – | 3.7 | – | – | – | –
12 | 2800 ± 400 | 11700 ± 1200 | – | – | – | – | – | – | – | – | CC(=O)c1c(C)[n+]([O-])c2ccc(S(N)(=O)=O)cc2[n+]1[O-] [Compound 8g, 2-Acetyl-3-methyl-7-sulfamoylquinoxaline 1,4-dioxide] | – | 4.2 | – | – | – | –
13 | 400 ± 30 | 300 ± 30 | – | – | – | – | – | – | – | – | COc1cccc2c1C(=O)c1c(O)c3c(c(O)c1C2=O)C[C@@](O)(C(=O)CO)C[C@@H]3O[C@H]1C[C@H](N)[C@H](O)[C@H](C)O1 [DOXO, doxorubicin, reference compound] | – | 0.7 | – | – | – | –
14 | 4500 ± 1100 | 24200 ± 3300 | – | – | – | – | – | – | – | – | Nc1n[n+]([O-])c2ccccc2[n+]1[O-] [TPZ, Tirapazamine, reference compound] | – | 5.4 | – | – | – | –
